# How the values were obtained:
# [1] = test system: Mus musculus; assay: Anti-fighting potency against foot shock induced fighting behavior in mice expressed as % inhibition at 25 mg/kg peroral administration; type: functional; details: route oral
# [2] = test system: Rattus norvegicus; assay: Evaluated for neuroleptic-like property using open-field test in rats(increase in ambulation at 3 to 20 mg/kg on peroral administration; value may range from 11.9 to 23.1; type: functional; details: dose mg/kg 3-20, route oral
# [3] = Ratio of muscle relaxant action to antifighting effect; type: functional
# Method in brief: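 Muscle relaxation was measured by traction test in mice (eight per group), 1 h after oral dosing. Forepaws were placed on a horizontal wire bar 30 cm high. Failure to bring the hind feet onto the wire within 5 s counted as relaxation. This action was set in ratio with the antifighting effect.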
# [4] = test system: Mus musculus; assay: Anti-morphine activity against the morphine-induced Straub's tail reaction in mice on peroral administration; type: functional; details: po
# Method in brief: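 Mice, six per group, dosed orally with test compound 1 h before morphine (20 mg/kg ip); Straub's tail reaction scored as index of morphine CNS stimulation.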
# [5] = test system: Rattus norvegicus; assay: Evaluated for neuroleptic-like property using anti-methamphetamine test in rats on peroral administration; type: functional; details: po
# Method in brief: (§1)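 Groups of six rats were dosed orally, then given methamphetamine 5 mg/kg ip 1 h later. Stereotypy was scored 0–4: sleep/eyes closed 0, motionless/eyes open 1, moving around cage 2, sniffing 3, continuous licking or gnawing 4. ED50 was the dose halving mean score versus controls, with 95% confidence limits.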
# [6] = Toxicity on peroral administration to mice; type: organism-based; details: mouse, in vivo, po
# Method in brief: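 Oral dosing to mice, eight per group; LD50 calculated by Litchfield-Wilcoxon method.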
# [7] = test system: Mus musculus; assay: Anti-morphine activity against morphine-induced Straub''s tail reaction in mice expressed as % inhibition at 25 mg/kg peroral administration; type: functional; details: route oral
# Method in brief: (§2)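 Six mice per group received test compounds orally 1 h before morphine (20 mg/kg ip). Straub's tail reaction was scored as the index of morphine's CNS stimulant action.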
# [8] = test system: Mus musculus; assay: Cataleptogenic action in mice on peroral administration; value may range from 30 to 71; type: functional; details: po
# Method in brief: (§3)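 Six mice per group were dosed orally 1 h before testing. Forepaws were placed on a horizontal steel bar to force an abnormal posture. Holding the posture over 30 s counted as catalepsy. ED50 was the dose giving catalepsy in 50% of animals, with 95% confidence limits.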
# [9] = test system: Mus musculus; assay: Evaluated for hypothermic activity in mice at 30 mg/kgo n peroral administration; type: functional; details: dose 30 mg/kg; route oral
# Method in brief: (§4)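 Six mice per group were dosed orally 1 h before testing. Rectal temperature was read with an electronic thermometer. Results are given as degrees of hypothermia (Δt °C) versus an untreated group.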
# [10] = test system: Rattus norvegicus; assay: Evaluated for neuroleptic-like property using open-field test in rats(increase in ambulation at 3 to 20mg/kg on peroral administration; value may range from 8.1 to 13.2; type: functional; details: po
# [11] = test system: Rattus norvegicus; assay: Evaluated for neuroleptic-like property using anti-methamphetamine test in rats on peroral administration; value may range from 20 to 79; type: functional; details: po; method in brief: as §1
# [12] = test system: Mus musculus; assay: Evaluated for hypothermic activity in mice at 30 mg/kg on peroral administration; type: functional; details: route oral; method in brief: as §4
# [13] = test system: Mus musculus; assay: Cataleptogenic action in mice on peroral administration; value ranges from 26-93; type: functional; details: po; method in brief: as §3
# [14] = test system: Mus musculus; assay: Anti-morphine activity against the morphine-induced Straub''s tail reaction in mice expressed as % inhibition at 25 mg/kg peroral administration; type: functional; details: route oral; method in brief: as §2
# [15] = test system: Mus musculus; assay: Cataleptogenic action in mice on peroral administration; type: functional; details: po; method in brief: as §3
# [16] = test system: Rattus norvegicus; assay: Evaluated for neuroleptic-like property using open-field test in rats(increase in ambulation at 3 to 20 mg/kg on peroral administration; type: functional; details: dose mg/kg 3-20, route oral
SMILES,inhibition in vivo at 25 mg/kg [1],ED50 [2],Ratio [3],ED50 [4],ED50 [5],LD50 [6],inhibition in vivo at 25 mg/kg [7],ED50 [8],Delta t [9],ED50 [10],ED50 [11],Delta t [12],ED50 [13],inhibition in vivo at 25 mg/kg [14],ED50 [15],ED50 [16]
Cc1cc2c(cc1OCCCN1CCN(c3ccccc3)CC1)CCC2.Cl.Cl,83%,16.6 mg/kg,5.41,16 mg/kg,> 100 mg/kg,> 2000 mg/kg,94%,56 mg/kg,-2.5 °C,,,,,,,
Cl.Cl.Fc1ccc(N2CCN(CCCOc3ccc4c(c3)CCC4)CC2)cc1,88%,,3.73,,,> 2000 mg/kg,,,,10.3 mg/kg,43 mg/kg,-5 °C,50 mg/kg,100%,,
CN(C)CCCN1c2ccccc2Sc2ccc(Cl)cc21 [CHLORPROMAZINE],,,,,15 mg/kg,,,,,,,-1.5,,,17 mg/kg,10.1 mg/kg

# — ChEMBL document CHEMBL1122329, “Synthesis and antianxiety activity of (omega-piperazinylalkoxy)indan derivatives” (J Med Chem, 1983)
